Experimental data published in ChEMBL document CHEMBL2384908, “Discovery of novel bromophenol 3,4-dibromo-5-(2-bromo-3,4-dihydroxy-6-(isobutoxymethyl)benzyl)benzene-1,2-diol as protein tyrosine phosphatase 1B inhibitor and its anti-diabetic properties in C57BL/KsJ-db/db mice” (Eur J Med Chem, 2013).
Calls of active or inactive are those of the source. The rule behind the calls is not given here.

Experiments:
[1] = target: T1, Tyrosine-protein phosphatase non-receptor type 1 (Homo sapiens, UniProt P18031); test: Inhibition of human recombinant GST-tagged PTP1B using para-nitrophenyl phosphate as substrate after 2 mins
T1 sequence (P18031 whole entry): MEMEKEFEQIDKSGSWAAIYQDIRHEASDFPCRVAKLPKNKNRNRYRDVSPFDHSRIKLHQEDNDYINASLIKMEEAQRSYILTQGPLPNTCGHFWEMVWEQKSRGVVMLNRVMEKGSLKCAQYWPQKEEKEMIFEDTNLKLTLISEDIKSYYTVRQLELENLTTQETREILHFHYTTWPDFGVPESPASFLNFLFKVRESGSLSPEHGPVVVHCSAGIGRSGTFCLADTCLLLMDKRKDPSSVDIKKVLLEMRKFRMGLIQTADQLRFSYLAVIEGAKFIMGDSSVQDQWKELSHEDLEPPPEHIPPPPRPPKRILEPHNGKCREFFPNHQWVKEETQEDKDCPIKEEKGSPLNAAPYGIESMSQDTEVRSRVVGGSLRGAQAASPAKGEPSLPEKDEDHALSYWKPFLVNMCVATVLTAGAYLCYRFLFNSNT

[2] = target: T2, Tyrosine-protein phosphatase non-receptor type 1 (Homo sapiens) (UniProt P18031); conditions: at 5 µg/mL
T2 sequence (whole entry): T1 sequence (P18031 whole entry)

[3] = target: T2, Tyrosine-protein phosphatase non-receptor type 1 (Homo sapiens); conditions: at 20 µg/mL
[4] = test system: Mus musculus; test: Antidyslipidemic activity in po dosed C57BL/KsJ db/db mouse assessed as reduction of total cholesterol level in blood administered for 6 weeks; assay type: functional, organism-based
[5] = test system: Mus musculus; test: Antidyslipidemic activity in po dosed C57BL/KsJ db/db mouse assessed as reduction of triglycerides level in blood administered for 6 weeks; assay type: functional, organism-based
[6] = test system: Mus musculus; test: […] activity in C57BL/KsJ db/db mouse assessed as reduction of glycated serum protein level in blood at 25 mg/kg, po administered for 6 weeks (reference value: 1.62 +/- 0.27 mmol/l); assay type: functional
In short: (§1)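 db/db mice (C57BL/KsJ, 6-8 weeks, n = 10/group) given compound orally once daily for six weeks in 0.5% CMC-Na with 2% tween-80. Vehicle model group; db/dm mice as controls. At the end, overnight fast, then dosing; eyeball blood taken 1 h later into heparin tubes. HbA1c read by reagent kit. GSP measured in plasma by fructosamine method. Mean ± s.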

[7] = test system: Mus musculus; test: […] activity in C57BL/KsJ db/db mouse assessed as reduction of glycated serum protein level in blood at 50 mg/kg, po administered for 6 weeks (reference value: 1.62 +/- 0.27 mmol/l); assay type: functional; in short: as §1
[8] = test system: Mus musculus; test: […] activity in C57BL/KsJ db/db mouse assessed as reduction of HbA1c level in blood at 25 mg/kg, po administered for 6 weeks (reference value: 2.65 +/- 0.40%); assay type: functional; set-up: scale not given: the % may be the effect or the level left; in short: as §1
[9] = test system: Mus musculus; test: […] activity in C57BL/KsJ db/db mouse assessed as reduction of HbA1c level in blood at 50 mg/kg, po administered for 6 weeks (reference value: 2.65 +/- 0.40%); assay type: functional; set-up: scale not given: the % may be the effect or the level left; in short: as §1
[10] = test system: Mus musculus; test: Antidyslipidemic activity in C57BL/KsJ db/db mouse assessed as reduction of total cholesterol level in blood at 25 mg/kg, po administered for 6 weeks (reference value: 3.3 +/- 0.5 mmol/l); assay type: functional
[11] = test system: Mus musculus; test: Antidyslipidemic activity in C57BL/KsJ db/db mouse assessed as reduction of total cholesterol level in blood at 50 mg/kg, po administered for 6 weeks (reference value: 3.3 +/- 0.5 mmol/l); assay type: functional
[12] = test system: Mus musculus; test: Antidyslipidemic activity in C57BL/KsJ db/db mouse assessed as reduction of total cholesterol level in blood at 25 mg/kg, po administered for 6 weeks measured on 2nd week (reference value: 3.5 +/- 0.2 mmol/l); assay type: functional
[13] = test system: Mus musculus; test: Antidyslipidemic activity in C57BL/KsJ db/db mouse assessed as reduction of total cholesterol level in blood at 50 mg/kg, po administered for 6 weeks measured on 2nd week (reference value: 3.5 +/- 0.2 mmol/l); assay type: functional
[14] = test system: Mus musculus; test: Antidyslipidemic activity in C57BL/KsJ db/db mouse assessed as reduction of triglycerides level in blood at 25 mg/kg, po administered for 6 weeks (reference value: 1.05 +/- 0.11 mmol/l); assay type: functional
[15] = test system: Mus musculus; test: Antidyslipidemic activity in C57BL/KsJ db/db mouse assessed as reduction of triglycerides level in blood at 50 mg/kg, po administered for 6 weeks (reference value: 1.05 +/- 0.11 mmol/l); assay type: functional
[16] = test system: Mus musculus; test: Antidyslipidemic activity in C57BL/KsJ db/db mouse assessed as reduction of triglycerides level in blood at 25 mg/kg, po administered for 6 weeks measured on 2nd week (reference value: 1.08 +/- 0.07 mmol/l); assay type: functional
[17] = test system: Mus musculus; test: Antidyslipidemic activity in C57BL/KsJ db/db mouse assessed as reduction of triglycerides level in blood at 50 mg/kg, po administered for 6 weeks measured on 2nd week (reference value: 1.08 +/- 0.07 mmol/l); assay type: functional
[18] = test system: Mus musculus; test: Antidiabetic activity in C57BL/KsJ db/db mouse assessed as reduction of blood glucose level at 50 mg/kg, po administered for 6 weeks measured on 3rd week; assay type: functional; set-up: scale not given: the % may be the effect or the level left
In short: (§2)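 C57BL/KsJ db/db mice, 6-8 weeks old, one-week adaptation, n = 10 per group, chow and water ad libitum. Compound suspended in 0.5% CMC-Na with 2% tween-80, given orally once daily for six weeks (about 0.2 mL/20 g). Vehicle-treated db/db model group. Blood glucose read weekly by glucometer.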

[19] = test system: Mus musculus; test: Antidiabetic activity in C57BL/KsJ db/db mouse assessed as reduction of blood glucose level at 25 mg/kg, po administered for 6 weeks measured on 3rd week; assay type: functional; set-up: scale not given: the % may be the effect or the level left; in short: as §2
[20] = test system: Mus musculus; test: Toxicity in C57BL/KsJ db/db mouse assessed as mortality at 25 to 50 mg/kg, po administered for 6 weeks; assay type: organism-based; set-up: dose 25-50 mg/kg, route oral; conditions: in vivo, 1008 h
[21] = test system: Mus musculus; test: Toxicity in C57BL/KsJ db/db mouse assessed as change in body weight at 25 to 50 mg/kg, po administered for 6 weeks; assay type: organism-based; set-up: dose 25-50 mg/kg, route oral; conditions: in vivo, 1008 h
[22] = test system: Mus musculus; test: Antidiabetic activity in C57BL/KsJ db/db mouse assessed as reduction of food and water intake at 25 to 50 mg/kg, po administered for 6 weeks; assay type: functional, organism-based
In short: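 db/db mice (C57BL/KsJ, 6-8 weeks), n = 10 per group, dosed orally once daily for six weeks as a suspension in 0.5% CMC-Na plus 2% tween-80. Vehicle model group; db/dm mice as non-diabetic controls. Food intake recorded weekly.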

[23] = test system: Mus musculus; test: Antidiabetic activity in C57BL/KsJ db/db mouse assessed as reduction of blood glucose level at 50 mg/kg, po administered for 6 weeks; assay type: functional; in short: as §2
[24] = test system: Mus musculus; test: Antidiabetic activity in C57BL/KsJ db/db mouse assessed as reduction of blood glucose level at 50 mg/kg, po administered for 6 weeks measured on first week; assay type: functional; in short: as §2

In the case of `Oc1cc(Cc2cc(Br)c(O)c(Br)c2Br)c(Br)c(Br)c1O`, the IC50 [1] is reported as 2.42 µM.

With `COc1c(Br)c(C)c(Cc2c(Br)c(Br)c(OC)c(OC)c2Br)c(Br)c1OC` the inhibition [2] was 40.1% and the inhibition [3] was 75.3%.

`CC(C)COCc1cc(O)c(O)c(Br)c1Cc1cc(O)c(O)c(Br)c1Br` was tested, and the Activity [4] was “Dose-dependent effect”, the Activity [5] was “Dose-dependent effect” and the Activity [6] was 3.29 mmol/L. The Activity [7] was 3 mmol/L, the Activity [8] was 3.24% and the Activity [9] was 3.03%. It also gave an Activity [10] of 8.5 mmol/L, an Activity [11] of 9.1 mmol/L and an Activity [12] of 7.7 mmol/L. For the same compound, the Activity [13] was 7.8 mmol/L, the Activity [14] was 1.41 mmol/L and the Activity [15] was 1.48 mmol/L. For the same compound, the Activity [16] was 1.16 mmol/L, the Activity [17] was 1.35 mmol/L and the Activity [18] was 36.4%. The Activity [19] was 32.7%, the Activity [20] was “Non-toxic” and the Activity [21] was “Toxic”. For the same compound, the Activity [22] was “Active”, the inhibition [2] was 48.3% and the inhibition [3] was 96.2%.

`COc1cc(C(=O)c2c(C)cc(OC)c(OC)c2Br)cc(Br)c1OC` was tested, and the inhibition [3] was 36.7%.

Work on `CCCCOCc1cc(O)c(O)c(Br)c1Cc1cc(O)c(O)c(Br)c1Br` yielded an inhibition [2] of 27.2% and an inhibition [3] of 64.6%.

Compound `CN(CCOc1ccc(CC2SC(=O)NC2=O)cc1)c1ccccn1` (configuration not stated) [ROSIGLITAZONE] has an Activity [7] of 2.6 mmol/L, an Activity [9] of 2.56% and an Activity [11] of 7.7 mmol/L. It also gave an Activity [13] of 6.5 mmol/L, an Activity [15] of 1.29 mmol/L and an Activity [17] of 1.06 mmol/L. It also gave an Activity [23] of 8 mmol/L and an Activity [24] of 8.9 mmol/L.

In the case of `CCCOCc1cc(O)c(O)c(Br)c1Cc1cc(O)c(O)c(Br)c1Br`, the inhibition [2] is reported as 55.7% and the inhibition [3] is reported as 86.2%.

`COc1cc(Cc2c(CO)cc(OC)c(OC)c2Br)cc(Br)c1OC` was tested, and the inhibition [3] was 5.62%.

Compound `CCOCc1cc(OC)c(OC)c(Br)c1C(=O)c1cc(OC)c(OC)c(Br)c1Br` has an inhibition [2] of 17.6% and an inhibition [3] of 73.8%.

For `COc1cc(Cc2c(C)cc(OC)c(OC)c2Br)cc(Br)c1OC`, the inhibition [3] was 14.5%.

`COc1cc(C2OC(=O)c3cc(OC)c(OC)c(Br)c32)c(Br)c(Br)c1OC` (configuration not stated) gave an inhibition [3] of 10.6%.

Work on `COC(=O)c1cc(OC)c(OC)c(Br)c1C(=O)c1cc(OC)c(OC)c(Br)c1Br` yielded an inhibition [2] of 23.8% and an inhibition [3] of 55.3%.

With `COCc1cc(O)c(O)c(Br)c1Cc1cc(O)c(O)c(Br)c1Br` the inhibition [2] was 25.3% and the inhibition [3] was 51.9%.

`CCOCc1cc(O)c(O)c(Br)c1Cc1cc(O)c(O)c(Br)c1` gave an inhibition [2] of 17.3% and an inhibition [3] of 50.6%.

Compound `COc1cc(C(=O)c2c(C)cc(OC)c(OC)c2Br)c(Br)c(Br)c1OC` has an inhibition [3] of 48.6%.

`COc1cc(Cc2c(C)cc(OC)c(OC)c2Br)c(Br)c(Br)c1OC` showed an inhibition [2] of 43.1% and an inhibition [3] of 87.5%.

`COc1ccc(C(=O)c2c(C)cc(OC)c(OC)c2Br)cc1OC` was tested, and the inhibition [3] was 28.9%.

`COc1cc(C2OCc3cc(OC)c(OC)c(Br)c32)c(Br)c(Br)c1OC` (configuration not stated) showed an inhibition [3] of 11.4%.

`Cc1cc(O)c(O)c(Br)c1Cc1cc(O)c(O)c(Br)c1Br` gave an inhibition [2] of 32.1% and an inhibition [3] of 53.4%.

`COCc1cc(OC)c(OC)c(Br)c1C(=O)c1cc(OC)c(OC)c(Br)c1Br` gave an inhibition [2] of 17.7% and an inhibition [3] of 61.8%.

`COc1cc(C(=O)c2c(C(=O)O)cc(OC)c(OC)c2Br)c(Br)c(Br)c1OC` showed an inhibition [3] of 29.9%.

With `COc1cc(Cc2c(CO)cc(OC)c(OC)c2Br)c(Br)c(Br)c1OC` the inhibition [2] was 29.1% and the inhibition [3] was 74.9%.

For `COc1cc(C)c(Cc2c(Br)c(Br)c(OC)c(OC)c2Br)c(Br)c1OC`, the inhibition [2] was 38.2% and the inhibition [3] was 72.6%.
